Data on nine compounds can be found in ChEMBL document CHEMBL1130213, “Synthesis and pharmacological characterization of aminocyclopentanetricarboxylic acids: new tools to discriminate between metabotropic glutamate receptor subtypes” (J Med Chem, 1997).

SMILES strings stand for the structures. Bounds are passed on as bounds.

For test [1], the target named is T1, Metabotropic glutamate receptor 2 (Homo sapiens, UniProt Q14416). As to the kind of experiment: Agonist activity against Metabotropic glutamate receptor 2 expressed in HEK 293 cells was evaluated by measuring total inositol phosphate accumulation. Type of test: functional, cell-based, HEK293. The method, boiled down:
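HEK 293 cells in DMEM with 10% fetal calf serum, electroporated with receptor plasmid (mGluR1a 0.3 μg, or mGluR2 2 μg co-expressed with Gqi9). Cells labeled overnight with [3H]myo-inositol, then stimulated 30 min with agonist in 10 mM LiCl. IP produced expressed over membrane radioactivity. Basal taken with glutamate pyruvate transaminase (1 unit/mL) plus 2 mM pyruvate. EC50 from logistic fit; triplicates.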
Target sequence in this assay (Q14416 whole entry): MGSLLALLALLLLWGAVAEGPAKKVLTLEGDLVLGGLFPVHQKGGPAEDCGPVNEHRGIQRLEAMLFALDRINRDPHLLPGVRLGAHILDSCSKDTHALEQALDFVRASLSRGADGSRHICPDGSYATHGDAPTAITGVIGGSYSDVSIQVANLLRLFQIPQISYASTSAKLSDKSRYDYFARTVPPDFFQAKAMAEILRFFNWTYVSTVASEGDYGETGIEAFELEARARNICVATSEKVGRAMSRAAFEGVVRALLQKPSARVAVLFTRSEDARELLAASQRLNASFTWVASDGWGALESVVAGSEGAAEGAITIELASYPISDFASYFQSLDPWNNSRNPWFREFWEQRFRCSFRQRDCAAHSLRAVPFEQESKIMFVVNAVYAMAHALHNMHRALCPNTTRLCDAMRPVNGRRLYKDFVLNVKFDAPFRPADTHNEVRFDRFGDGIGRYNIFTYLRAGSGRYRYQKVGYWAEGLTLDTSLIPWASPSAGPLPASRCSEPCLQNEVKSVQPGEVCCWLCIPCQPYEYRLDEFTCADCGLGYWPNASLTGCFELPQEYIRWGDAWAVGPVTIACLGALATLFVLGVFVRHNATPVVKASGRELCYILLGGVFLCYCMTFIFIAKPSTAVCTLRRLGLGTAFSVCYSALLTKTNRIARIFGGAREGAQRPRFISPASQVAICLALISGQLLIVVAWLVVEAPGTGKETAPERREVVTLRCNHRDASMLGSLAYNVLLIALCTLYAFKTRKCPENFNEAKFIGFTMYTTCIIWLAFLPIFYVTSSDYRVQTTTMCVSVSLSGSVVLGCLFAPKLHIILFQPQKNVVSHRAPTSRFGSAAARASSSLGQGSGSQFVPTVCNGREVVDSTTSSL

Test [2] addresses T1, Metabotropic glutamate receptor 2. As to the kind of experiment: Agonist activity against Metabotropic glutamate receptor 2 expressed in HEK 293 cells was evaluated by measuring total inositol phosphate accumulation; No effect at 1 mM. Type of test: functional, cell-based. The note with it: hek293.
Target sequence in this assay (Q14416 whole entry): as above
Test [3] deals with Metabotropic glutamate receptor 1 (Homo sapiens, UniProt Q13255). As to the kind of experiment: Agonist activity against Metabotropic glutamate receptor 1 expressed in HEK 293 cells was evaluated by measuring total inositol phosphate accumulation; No effect at 1 mM. Type of test: functional, cell-based. The settings on record: hek293.
Chain of Metabotropic glutamate receptor 1 (Q13255 whole entry): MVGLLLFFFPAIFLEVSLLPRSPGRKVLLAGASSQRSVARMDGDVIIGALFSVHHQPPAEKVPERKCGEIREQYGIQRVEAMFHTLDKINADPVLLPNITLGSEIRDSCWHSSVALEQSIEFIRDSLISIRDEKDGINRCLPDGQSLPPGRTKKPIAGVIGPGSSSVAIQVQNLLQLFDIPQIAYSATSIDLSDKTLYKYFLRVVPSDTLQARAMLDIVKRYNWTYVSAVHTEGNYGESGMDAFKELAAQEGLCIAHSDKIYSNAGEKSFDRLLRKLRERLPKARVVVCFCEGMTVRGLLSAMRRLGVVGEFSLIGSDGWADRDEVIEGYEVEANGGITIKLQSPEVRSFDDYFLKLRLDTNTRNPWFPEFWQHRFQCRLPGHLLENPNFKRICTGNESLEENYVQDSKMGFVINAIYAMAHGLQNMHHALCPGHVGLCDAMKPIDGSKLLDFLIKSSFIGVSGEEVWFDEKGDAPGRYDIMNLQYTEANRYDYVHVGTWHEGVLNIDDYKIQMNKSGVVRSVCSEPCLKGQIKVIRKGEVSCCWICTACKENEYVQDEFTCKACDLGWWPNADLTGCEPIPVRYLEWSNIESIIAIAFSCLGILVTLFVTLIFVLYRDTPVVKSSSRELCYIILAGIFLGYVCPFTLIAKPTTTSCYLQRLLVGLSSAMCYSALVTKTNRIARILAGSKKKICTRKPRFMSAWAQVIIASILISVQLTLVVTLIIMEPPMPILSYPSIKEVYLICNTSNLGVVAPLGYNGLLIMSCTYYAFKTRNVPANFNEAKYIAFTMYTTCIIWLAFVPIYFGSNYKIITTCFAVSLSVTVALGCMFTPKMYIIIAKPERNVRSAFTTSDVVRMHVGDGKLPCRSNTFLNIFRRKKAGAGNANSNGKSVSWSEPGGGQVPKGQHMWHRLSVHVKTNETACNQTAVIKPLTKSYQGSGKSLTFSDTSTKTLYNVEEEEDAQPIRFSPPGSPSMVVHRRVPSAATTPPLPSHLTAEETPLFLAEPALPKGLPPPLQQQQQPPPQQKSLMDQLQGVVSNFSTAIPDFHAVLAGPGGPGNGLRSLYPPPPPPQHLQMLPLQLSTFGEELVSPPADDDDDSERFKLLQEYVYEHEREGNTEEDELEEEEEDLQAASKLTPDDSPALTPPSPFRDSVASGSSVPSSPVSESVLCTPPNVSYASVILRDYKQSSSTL
Test [4] deals with T2, Metabotropic glutamate receptor 4 (Homo sapiens, UniProt Q14833). As to the kind of experiment: Agonist activity against Metabotropic glutamate receptor 4 expressed in HEK 293 cells was evaluated by measuring total inositol phosphate accumulation; No effect at 1 mM. Type of test: functional, cell-based. The note with it: hek293.
T2 sequence (Q14833 whole entry): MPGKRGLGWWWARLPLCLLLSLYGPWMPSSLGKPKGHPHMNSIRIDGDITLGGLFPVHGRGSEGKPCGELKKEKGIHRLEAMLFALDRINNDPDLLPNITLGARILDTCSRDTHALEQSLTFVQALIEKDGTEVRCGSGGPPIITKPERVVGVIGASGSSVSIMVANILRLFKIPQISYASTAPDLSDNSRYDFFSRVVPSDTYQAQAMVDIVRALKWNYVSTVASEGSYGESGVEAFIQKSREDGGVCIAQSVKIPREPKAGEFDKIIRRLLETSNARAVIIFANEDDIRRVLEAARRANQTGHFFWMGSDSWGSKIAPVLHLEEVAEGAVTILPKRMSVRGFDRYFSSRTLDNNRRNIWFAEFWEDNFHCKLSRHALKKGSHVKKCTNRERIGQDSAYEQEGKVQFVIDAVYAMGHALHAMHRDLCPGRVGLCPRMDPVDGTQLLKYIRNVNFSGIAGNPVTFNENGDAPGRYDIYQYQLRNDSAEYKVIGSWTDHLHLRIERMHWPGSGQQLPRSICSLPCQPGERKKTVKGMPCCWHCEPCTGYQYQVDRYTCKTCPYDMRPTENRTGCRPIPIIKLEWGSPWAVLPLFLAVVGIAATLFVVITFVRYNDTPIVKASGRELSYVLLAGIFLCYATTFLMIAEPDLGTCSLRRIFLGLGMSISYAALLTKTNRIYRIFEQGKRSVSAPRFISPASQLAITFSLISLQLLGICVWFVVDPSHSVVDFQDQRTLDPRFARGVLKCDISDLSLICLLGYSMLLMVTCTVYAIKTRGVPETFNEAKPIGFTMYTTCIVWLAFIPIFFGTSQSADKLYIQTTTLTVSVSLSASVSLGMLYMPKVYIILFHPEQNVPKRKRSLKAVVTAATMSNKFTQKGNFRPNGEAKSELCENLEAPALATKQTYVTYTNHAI
The target of test [5] is T2, Metabotropic glutamate receptor 4. The test is described as follows: Agonist activity against Metabotropic glutamate receptor 4 expressed in HEK 293 cells was evaluated by measuring total inositol phosphate accumulation. Type of test: functional, cell-based, HEK293.
In test [6] the target is T1, Metabotropic glutamate receptor 2. As to the kind of experiment: Antagonist activity against Metabotropic glutamate receptor 2 expressed in HEK 293 cells was evaluated by measuring total inositol phosphate accumulation; No effect at 1 mM. The note with it: HEK293. Type of test: functional, cell-based.
Target sequence in this assay (Q14416 19-872 limits assumed): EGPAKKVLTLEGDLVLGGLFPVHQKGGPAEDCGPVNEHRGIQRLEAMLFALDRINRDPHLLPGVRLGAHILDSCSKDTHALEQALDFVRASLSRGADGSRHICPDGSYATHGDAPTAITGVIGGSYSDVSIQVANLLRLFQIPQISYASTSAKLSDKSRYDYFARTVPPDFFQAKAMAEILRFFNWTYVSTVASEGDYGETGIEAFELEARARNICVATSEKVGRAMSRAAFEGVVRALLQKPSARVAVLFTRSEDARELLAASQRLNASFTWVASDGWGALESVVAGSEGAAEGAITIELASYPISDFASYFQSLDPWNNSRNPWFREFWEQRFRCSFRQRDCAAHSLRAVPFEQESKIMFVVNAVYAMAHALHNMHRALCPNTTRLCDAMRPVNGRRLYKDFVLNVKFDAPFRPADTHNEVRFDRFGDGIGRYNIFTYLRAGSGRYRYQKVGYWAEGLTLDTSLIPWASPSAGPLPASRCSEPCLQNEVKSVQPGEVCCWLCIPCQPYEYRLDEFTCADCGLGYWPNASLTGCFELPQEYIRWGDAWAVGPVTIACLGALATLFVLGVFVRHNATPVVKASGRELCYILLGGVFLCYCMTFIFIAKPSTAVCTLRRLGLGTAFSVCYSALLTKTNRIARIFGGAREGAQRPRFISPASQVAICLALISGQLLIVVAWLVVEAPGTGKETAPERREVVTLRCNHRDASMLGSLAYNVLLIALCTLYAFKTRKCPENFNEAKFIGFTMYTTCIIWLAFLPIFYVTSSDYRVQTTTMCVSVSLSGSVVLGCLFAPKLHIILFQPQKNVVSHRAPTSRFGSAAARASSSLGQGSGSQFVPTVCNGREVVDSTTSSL

`N[C@@]1(C(=O)O)CC[C@H](C(=O)O)C1`: in test [1], the response was half-maximal at 13 µM (EC50). This lies in the double-digit micromolar range.
On to `NC1(C(=O)O)C[C@@H](C(=O)O)[C@H](C(=O)O)C1`, for which the EC50 result in test [2], in test [3] and in test [4] was “No effect” in each case.
Take `NC1(C(=O)O)CC(C(=O)O)C(C(=O)O)C1` (racemic): the values for the EC50 entry in test [2], in test [5] and in test [3] were “No effect”, 40 µM and “No effect”, respectively.
Take `N[C@]1(C(=O)O)CC[C@@H](C(=O)O)C1`: the EC50 (in general, the concentration at which the effect is half-maximal) in test [1] is more than 1000 µM; in test [4], “No effect”.
With `N[C@]1(C(=O)O)C[C@H](C(=O)O)[C@H](C(=O)O)C1`, the EC50 result in test [2], in test [3] and in test [4] was “No effect” each time.
In the case of `N[C@]1(C(=O)O)CC[C@H](C(=O)O)C1`, in test [1], the EC50 was found to be 110 µM.
For `N[C@@]1(C(=O)O)C[C@H](C(=O)O)[C@H](C(=O)O)C1`, the EC50 entry in test [2] was “No effect”; in test [5] it was 7.2 µM; in test [3], “No effect”. Also, the Kb entry in test [6] was “No effect”.
Regarding `NC1(C(=O)O)C[C@H](C(=O)O)[C@@H](C(=O)O)C1`, the EC50 entry is “No effect” in test [2], 8.8 µM in test [5] and “No effect” in test [3].
The compound `N[C@@]1(C(=O)O)CC[C@@H](C(=O)O)C1` came in with an EC50 in test [1] of 18 µM.
